An excerpt weighted towards active compounds, which were near 1.8% of everything screened.
UHRF1 binding = human UHRF1 methylated DNA binding inhibitors; UHRF1 binding to methylated oligo, TR-FRET; inhibition, % at 4.4 µM; 370,000 tested, 0.75% active; AID 687016; in the data active means inhibition above about 21%;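 further: UHRF1 SRA domain binding a hemimethylated CpG hairpin DNA probe; 0% = median of test compound wells and 100% = reference inhibitor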
LEDGF integ inh = blocks HIV-1 LEDGF/p75-dependent DNA integration; TR-FRET IN-LEDGF/p75 DNA integration, Eu/Cy5; inhibition, % at 3.7 µM; 370,000 tested, 0.64% active; AID 743269;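 active means inhibition above the screen-wide mean plus 3 SD, cut at about 13% in these data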;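 further: signal is the Cy5 over europium emission ratio at 671 and 618 nm; 0% = plate median of compound wells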
NSD2 inh = NSD2 (human) methyltransferase inhibition. inhibition, % at 12.5 µM. NSD2 peptide methylation, AlphaScreen, 120 min. O96028. 310,000 tested, 0.54% active; in the data active means inhibition above about 50%
MBD2 inh = MBD2-methylated oligo binding inhibition | TR-FRET, MBD2 binding to methylated oligonucleotide | inhibition, % at 4.4 µM | 370,000 tested, 0.31% active | AID 686964; in the data active means inhibition above about 13%
TDP2 absorb = blocks human TDP2 phosphodiesterase activity. O95551. recombinant TDP2, T5PNP hydrolysis, p-nitrophenol absorbance 415 nm. inhibition, % at 12.8 µM. 370,000 tested, 0.34% active;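 active means inhibition above the mean of all tested compounds plus 3 SD, set per campaign, cut at about 25% in these data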;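 further: 0% = DMSO with enzyme and 100% = buffer with substrate but no TDP2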
Target sequence (O95551 whole entry, looked up): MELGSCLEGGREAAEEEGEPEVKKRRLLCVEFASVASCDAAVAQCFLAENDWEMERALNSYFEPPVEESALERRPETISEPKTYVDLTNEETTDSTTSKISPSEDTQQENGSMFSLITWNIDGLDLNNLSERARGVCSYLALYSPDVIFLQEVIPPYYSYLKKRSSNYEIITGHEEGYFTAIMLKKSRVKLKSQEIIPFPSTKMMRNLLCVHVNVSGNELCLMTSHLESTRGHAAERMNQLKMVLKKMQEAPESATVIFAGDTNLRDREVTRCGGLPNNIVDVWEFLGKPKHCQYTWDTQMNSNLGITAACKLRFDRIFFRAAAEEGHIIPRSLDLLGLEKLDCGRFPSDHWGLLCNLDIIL
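test system = human TDP2 enzyme | input = TDP2 enzyme at 120 nM final | medium = 50 mM Tris-HCl pH 7.5 with Mg2+, KCl, DTT, BSA | also added = T5PNP substrate, 5 mM | times = 2 h at 37 °C | technique = epi absorbance | benchmarks = high control without enzyme, low control DMSO plus TDP2 | replication = each compound tested once, singlicate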
Casp6 inh = blocks human caspase-6 cleavage activity; P55212; purified caspase-6, Z-VEID-R110 cleavage fluorescence; inhibition, % at 12.5 µM; 350,000 tested, 0.53% active; AID 686996;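 active means mean inhibition across replicates at least about 35%, with every replicate also reaching that limit, limit read from the data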;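 further: 0% = median of neutral control wells and 100% = no fluorescence left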
Target sequence (P55212 24-179 limits assumed): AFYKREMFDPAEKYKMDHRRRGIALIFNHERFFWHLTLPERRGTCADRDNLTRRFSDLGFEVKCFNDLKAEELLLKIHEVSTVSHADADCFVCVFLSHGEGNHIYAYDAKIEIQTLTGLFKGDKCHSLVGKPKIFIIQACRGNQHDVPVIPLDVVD
Target sequence (P55212 194-293 limits assumed): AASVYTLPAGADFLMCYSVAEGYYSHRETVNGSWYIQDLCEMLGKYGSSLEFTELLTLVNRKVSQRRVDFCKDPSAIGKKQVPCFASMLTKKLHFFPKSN
An asterisk follows results filed as active; / = not tested or not shown.

SMILES	UHRF1 binding	LEDGF integ inh	NSD2 inh	MBD2 inh	TDP2 absorb	Casp6 inh
Cc1ccccc1S(=O)(=O)N1CC[C@@H]2[C@H](CO)Nc3ccc(-c4ccccc4)cc3[C@@H]21	/	/	/	/	/	-0.6
COc1cc(-c2cccc([C@H]3[C@@H]4C=CC[C@@H](C)[C@@H]4C(=O)N3Cc3ccccc3)c2)cc(OC)c1OC	45.5*	0.6	/	6.3	-7.9	-0.5
CC1(c2nnnn2Cc2ccccc2)CCC(=O)N1CCc1ccc(O)cc1 (stereo not drawn)	23.8*	-1.8	/	6.5	3.1	1.1
CC1CCc2nc3ccc(S(=O)(=O)N4CCC(C(=O)NCc5ccccc5Cl)CC4)cc3c(C(=O)O)c2C1 (stereo not drawn)	-1.7	4.5	1.0	-7.5	6.2	44.8*
CCCCCCSc1cc(-c2nc3ccc(Cl)cn3c2NC2CCCCC2)ccc1OC	57.7*	-0.5	/	0.2	2.9	2.0
O=C(O)C1Oc2cc3ccccc3cc2O1	1.0	0.0	19.7	3.6	2.5	55.4*
COc1ccccc1CNC(=O)C1CCN(S(=O)(=O)c2ccc3nc4c(c(C(=O)O)c3c2)CCCC4)CC1	0.1	2.4	-2.0	0.3	-8.9	49.9*
CNC[C@@H]1Oc2cc(C#Cc3cccnc3)ccc2S(=O)(=O)N([C@@H](C)CO)C[C@H]1C	/	/	/	/	/	-0.1
CC1=NN(c2ccccc2C)C(=O)C1	4.9	9.4	1.3	-9.3	50.7*	0.5
COc1ccc(CN2C(=O)C(CC(=O)NCCN3CCOCC3)CC(C(=O)N(C)C)=C2C)cc1 (stereo not drawn)	1.5	4.8	/	-5.0	2.1	-2.0
COc1ccc(S(=O)(=O)N(C)C[C@H]2Oc3ncc(C#CC4(O)CCCC4)cc3C(=O)N([C@H](C)CO)C[C@@H]2C)cc1	/	/	/	/	/	2.1
COC(=O)CSc1nn(-c2ccc(F)cc2)c(=S)s1	21.4*	-1.7	-3.2	6.5	-7.9	-2.7
O=C(NN=Cc1ccc(F)cc1)c1ccccc1NS(=O)(=O)c1cccs1	-1.2	0.8	0.2	1.8	5.6	-0.2
O=S(c1ccccc1O)S(=O)c1ccccc1O (stereo not drawn)	3.0	4.3	17.1	-4.1	6.0	62.4*
CCOC(=O)C1CCN(C(=O)CSc2ccc(Cl)cc2)CC1	0.2	0.0	-3.3	-0.9	6.1	/
O=C(Cc1cccc2ccccc12)Nc1ccccc1O	/	/	-1.6	/	/	/
C[C@H](CO)N1C[C@H](C)[C@H](CN(C)Cc2ccccc2)Oc2ccc(NC(=O)CCN3CCOCC3)cc2CC1=O	/	/	/	/	/	-1.2
CNCC(O)C(O)C(O)C(O)CO (stereo not drawn)	-0.1	4.8	/	5.3	-2.9	-1.7
O=C(NC(=O)c1csnn1)Nc1ccccc1Cl	1.8	2.4	-1.5	0.2	2.6	61.2*
COc1ccc(NC(=O)C(F)(OC)C(F)(F)F)c(OC)c1 (stereo not drawn)	-1.4	3.5	-0.8	0.1	6.8	54.8*
COc1ccc(Br)cc1S(=O)(=O)NCc1ccccc1	-2.8	1.7	-4.5	1.9	6.4	/
O=C(O)c1cc(-c2c[nH]c3ccccc23)nc2ccc3ccccc3c12	20.9*	1.1	-5.3	0.7	5.0	2.0
O=C(Nc1ccccc1)N[C@H]1CC[C@@H](CCNS(=O)(=O)c2ccccc2F)O[C@H]1CO	/	/	/	/	/	-0.7
O=C(Nc1cc(F)ccc1F)N[C@@H]1CC[C@H](CCNC(=O)c2cnccn2)O[C@@H]1CO	/	/	/	/	/	-3.8
OC[C@H]1[C@H](c2ccc(-c3ccc(F)cc3)cc2)[C@@H]2CN(Cc3cccnc3)CCCCN12	/	/	/	/	/	60.5*
SMILES	UHRF1 binding	LEDGF integ inh	NSD2 inh	MBD2 inh	TDP2 absorb	Casp6 inh
O=C(O)CSc1cc(NS(=O)(=O)c2ccc(Cl)cc2)c2ccccc2c1O	-4.8	12.8	136.9*	-15.2	62.8*	95.8*
COc1cc(C2=NOC(C(=O)Nc3c(C)n(C)n(-c4ccccc4)c3=O)C2)cc(OC)c1OC (stereo not drawn)	24.1*	3.5	-2.2	12.6	15.5	2.1
COC1=Nc2ccccc2N2CCN=C12	1.0	-1.3	-4.5	2.9	-2.1	-0.8
CCOc1ccc(S(=O)(=O)N(CC(=O)N/N=C/c2ccc(-c3ccc([N+](=O)[O-])cc3)o2)c2ccccc2)cc1	28.0*	5.7	/	11.7	-15.1	/
CCC[C@@H](CN1CCC[C@H]1CN1C(N)=NC[C@@H]1Cc1ccccc1)N1C[C@@H](Cc2ccccc2)N(CCc2ccc(Cl)c(Cl)c2)C1=N	1.5	1.0	/	-3.7	4.5	44.7*
Nc1cc([N+](=O)[O-])ccc1N1C(=O)CCCC1=O	6.4	-1.7	-1.0	1.3	-0.2	40.4*
CCC(=O)N(C)C[C@H]1Oc2cc(C#Cc3ccccn3)ccc2S(=O)(=O)N([C@H](C)CO)C[C@H]1C	/	/	/	/	/	2.0
CCCNC(=O)C1CCN(S(=O)(=O)c2ccc3nc4c(c(C(=O)O)c3c2)CCCCC4)CC1	-1.4	2.8	/	-4.2	-9.7	1.8
COc1cc(C=C(c2nc3ccccc3s2)c2nc3ccccc3s2)ccc1O	-5.2	1.6	7.5	-3.6	-3.7	-1.9
COc1cccc(NS(=O)(=O)c2ccc3c(c2)C2C=CCC2C(c2ccc(C(=O)O)cc2)N3)c1 (stereo not drawn)	8.2	43.8*	/	0.8	16.0	/
C[C@H](CO)N1C[C@H](C)[C@H](CN(C)C)Oc2ccc(NS(=O)(=O)c3ccc(F)cc3)cc2C1=O	/	/	/	/	/	2.1
CCC(=O)N1CC[C@@H]2[C@H](CO)Nc3ccc(-c4ccc(C(=O)N(C)C)cc4)cc3[C@@H]21	/	/	/	/	/	0.8
CC(NC(=S)Nc1ccc([N+](=O)[O-])cc1)c1ccncc1 (stereo not drawn)	46.5*	-5.7	-2.3	1.9	-2.0	-4.9
CC(=O)N1CCc2cc(Br)cc(S(=O)(=O)N3CCC(C(=O)O)CC3)c21	3.9	-5.4	22.5	2.2	-11.6	39.2*
Cc1cccc(C)c1-n1cccc1/C=C1\SC(=S)N(c2cccc(C(=O)O)c2)C1=O	-0.5	0.7	14.0	-0.1	-6.7	37.5*
CCOc1ccccc1C(=O)NCC(=O)NNC(=O)c1cccs1	21.2*	2.5	-0.8	-0.8	-6.6	-0.1
O=c1nccc(Nc2ccccc2)[nH]1	1.0	-2.1	0.5	8.4	13.5	-0.4
CC(C)CC(=O)N1CCN(Cc2ccc(Br)cc2)CC1	-1.8	0.3	-2.3	-2.1	-1.2	0.6
CCc1ccc2nc(Nc3ccc(OC)cc3OC)c(C#N)cc2c1	22.3*	10.5	-9.1	3.2	-10.3	/
